1 compound from ChEMBL document CHEMBL4837214, “Design, synthesis, and biological evaluation of novel tetrahydroprotoberberine derivatives to reduce SREBPs expression for the treatment of hyperlipidemia” (Eur J Med Chem, 2021) can be followed below.

The source made the active and inactive calls. The rule behind the calls is not given here.

Data set [1] concerns HepG2. Put plainly: Effect on PCSK9 protein expression in human HepG2 cells at 10 uM incubated for 24 hrs by Western blotting analysis. Type of data set: functional, cell-based. The essentials: (§1)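 HepG2 cells treated 24 h at the indicated doses and lysed in RIPA buffer with protease inhibitors; protein quantified by BCA. Lysates run on 10% SDS-PAGE and blotted to nitrocellulose. After 5% milk block, primary antibody applied overnight at 4 °C and secondary 1 h at room temperature. β-actin served as loading reference.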
A general note: In western blotting, separated proteins are transferred to a membrane and probed.

The test system of data set [2] is HepG2. The data set can be described thus: Down regulation of precursor and mature forms of SREBP-1 protein expression in human HepG2 cells after 24 hrs by Western blotting analysis. Type of data set: functional, cell-based. The following applies: dose 5-80 µM. The essentials: as §1
The test system of data set [3] is Mus musculus. The data set can be described thus: […] activity in high fat diet-induced C57BL/6J mouse assessed as reduction in Fasn mRNA level in liver at 170 to 340 mg/kg, po administered daily for 6 weeks by qRT-PCR analysis. Type of data set: functional, organism-based. Particulars: dose 170-340 mg/kg. In a few lines: (§2)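 Male C57BL/6J mice, six weeks old, fed a 45%-fat diet (HFD) for 15 weeks; chow-fed mice served as controls. Obese mice were randomized to vehicle (0.1% w/v CMC-Na) or 170 or 340 mg/kg, gavaged daily for 6 weeks while diet continued. Body weight, food intake, organ weights, serum lipids, tissue histology (H&E, Oil red O), liver SREBP blots and liver qPCR followed.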

The nature of data set [4]: MRT (0 to infinity) in Sprague-Dawley rat at 1 mg/kg, iv measured upto 12 hrs by LC-MS/MS analysis. Type of data set: ADME, organism-based. Particulars: in vivo. In a few lines:
(§3)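 Six SD rats split into two groups of three, dosed 1 mg/kg IV or 10 mg/kg orally. IV blood drawn at 2, 5, 15, 30 min and 1, 2, 4, 6, 8, 12 h. Oral blood drawn at 5, 15, 30 min and 1, 2, 4, 6, 8, 12, 24 h. Serum drug measured by LC/MS/MS. Parameters are the average of three runs.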

The subject of data set [5] is HepG2. Put plainly: Down regulation of FASN gene expression in human HepG2 cells by qRT-PCR analysis. Type of data set: functional, cell-based. In general terms: In qPCR the cycle at which signal appears reflects the starting amount.
The subject of data set [6] is HepG2. Put plainly: Down regulation of SCD gene expression in human HepG2 cells by qRT-PCR analysis. Type of data set: functional, cell-based.
Data set [7] is described as follows: Tmax in Sprague-Dawley rat at 1 mg/kg, iv measured upto 12 hrs by LC-MS/MS analysis. Type of data set: ADME, organism-based. Particulars: in vivo. The essentials:
as §3

The nature of data set [8]: Toxicity in C57BL/6J mouse assessed as reduction in liver weight at 170 to 340 mg/kg, po measured every week for 6 weeks. Type of data set: organism-based. The following applies: in vivo, 1008 h, dose 170-340 mg/kg. The essentials:
as §2

The test system of data set [9] is HepG2. Put plainly: Down regulation of LDLR gene expression in human HepG2 cells by qRT-PCR analysis. Type of data set: functional, cell-based.
A short description of data set [10]: Toxicity in high fat diet-induced C57BL/6J mouse assessed as change in kidney morphology at 170 to 340 mg/kg, po administered for 6 weeks by H and E staining-based assay. Type of data set: organism-based. The following applies: in vivo, 1008 h, dose 170-340 mg/kg. The essentials: as §2
The nature of data set [11]: Clearance in Sprague-Dawley rat at 1 mg/kg, iv measured upto 12 hrs by LC-MS/MS analysis. Type of data set: ADME, organism-based. Particulars: in vivo. The essentials: as §3
Data set [12] in a line: Toxicity in high fat diet-induced C57BL/6J mouse assessed as reduction in body weight at 170 to 340 mg/kg, po measured every week for 6 weeks. Type of data set: organism-based. Particulars: in vivo, 1008 h, dose 170-340 mg/kg. In a few lines: as §2
For data set [13], the system named is HepG2. The data set can be described thus: Down regulation of intracellular TC level in human HepG2 cells at 10 uM measured after 24 hrs. Type of data set: functional, cell-based. The essentials: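 HepG2 cells grown in six-well plates and exposed 24 h to compound at […]. Cells collected in PBS and sonicated (5 s on, 10 s off, 60 s total). Total cholesterol or triglyceride measured with a colorimetric determination kit.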

Data set [14] can be described thus: Half life in Sprague-Dawley rat at 1 mg/kg, iv measured upto 12 hrs by LC-MS/MS analysis. Type of data set: ADME, organism-based. Particulars: in vivo. In a few lines: as §3
Data set [15] deals with Mus musculus. The data set can be described thus: Hypolipidemic activity in high fat diet-induced C57BL/6J mouse assessed as reduction in lipid accumulation in liver at 170 to 340 mg/kg, po administered daily for 6 weeks by Oil Red O staining based assay. Type of data set: functional, organism-based. The following applies: dose 170-340 mg/kg. The essentials: as §2
The test system of data set [16] is Mus musculus. Put plainly: […] activity in high fat diet-induced C57BL/6J mouse assessed as reduction in ACC mRNA level in liver at 170 to 340 mg/kg, po administered daily for 6 weeks by qRT-PCR analysis. Type of data set: functional, organism-based. The following applies: dose 170-340 mg/kg. In a few lines: as §2
Data set [17] concerns the target T1, Sterol regulatory element-binding protein 1 (Homo sapiens) (UniProt P36956).
T1 sequence (whole entry): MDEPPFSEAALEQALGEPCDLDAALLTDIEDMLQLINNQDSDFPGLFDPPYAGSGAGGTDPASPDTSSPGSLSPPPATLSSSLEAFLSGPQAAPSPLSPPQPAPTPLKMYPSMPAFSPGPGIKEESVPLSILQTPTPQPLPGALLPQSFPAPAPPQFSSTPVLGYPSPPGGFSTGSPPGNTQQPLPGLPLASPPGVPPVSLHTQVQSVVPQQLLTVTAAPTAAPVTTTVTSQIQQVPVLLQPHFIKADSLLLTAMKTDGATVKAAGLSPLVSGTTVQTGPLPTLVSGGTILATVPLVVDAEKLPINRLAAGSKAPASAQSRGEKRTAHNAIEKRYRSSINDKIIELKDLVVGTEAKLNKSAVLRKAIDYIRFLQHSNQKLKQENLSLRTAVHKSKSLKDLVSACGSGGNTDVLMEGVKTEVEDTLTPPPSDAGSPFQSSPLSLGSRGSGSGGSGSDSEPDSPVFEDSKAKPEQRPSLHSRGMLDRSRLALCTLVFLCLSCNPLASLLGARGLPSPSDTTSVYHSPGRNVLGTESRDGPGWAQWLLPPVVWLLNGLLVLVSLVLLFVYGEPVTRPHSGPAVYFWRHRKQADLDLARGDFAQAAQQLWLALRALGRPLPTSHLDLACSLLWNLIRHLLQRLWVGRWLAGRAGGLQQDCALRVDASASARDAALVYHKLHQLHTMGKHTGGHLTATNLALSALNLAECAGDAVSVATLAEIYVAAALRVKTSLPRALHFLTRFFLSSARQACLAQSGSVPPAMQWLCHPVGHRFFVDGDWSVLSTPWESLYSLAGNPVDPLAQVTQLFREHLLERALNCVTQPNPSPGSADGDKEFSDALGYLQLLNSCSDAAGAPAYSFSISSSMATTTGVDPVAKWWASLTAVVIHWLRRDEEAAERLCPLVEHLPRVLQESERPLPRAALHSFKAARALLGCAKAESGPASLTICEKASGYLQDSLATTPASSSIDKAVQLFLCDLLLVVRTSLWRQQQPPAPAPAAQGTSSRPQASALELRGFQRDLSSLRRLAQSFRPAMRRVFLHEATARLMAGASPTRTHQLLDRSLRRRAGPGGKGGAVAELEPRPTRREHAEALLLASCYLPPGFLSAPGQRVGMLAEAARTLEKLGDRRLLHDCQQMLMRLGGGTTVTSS
Put plainly: Induction of SREBP degradation in human HepG2 cells at 10 uM preincubated with MG-132 for 1 hr followed by compound additon and measured after 4 hrs by Western blot analysis. Type of data set: cell-based. In a few lines:
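HepG2 cells pretreated 1 h with MG-132 at […]. Medium then switched to MG-132 plus vehicle or compound at […] for 4 h. SREBPs detected in lysates by Western blot.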

The MRT inf is a mean duration of stay, worked out from the concentration-time curve. What is called Tmax is the time from dosing to the highest level. What is called clearance is the volume of plasma or blood freed of the substance per unit of time. Broadly, the half-life is how long it takes for the measured level to halve. A higher half-life goes with slow decline. With `COc1ccc2c(c1OCC1CCCCC1)CN1CCc3cc4c(cc3C1C2)OCO4` (configuration not stated), the outcome (with HepG2 [1]; in [17]) was inactive. Besides, the Activity result in the data set on HepG2 [2] was “Dose-Dependent Effect”; in data set [8] it was “Toxic”; in data set [10], “Non-Toxic”; in [12] it was “Toxic”. The result in the data set with Mus musculus [3], with HepG2 [5], in the data set with HepG2 [6], in the data set with HepG2 [9], in the data set on HepG2 [13] and with Mus musculus [15] was Active. Moreover, in the data set with Mus musculus [16], the outcome was Active. The compound further came in with an MRT inf in [4] of 3.18 h. Moreover, the Tmax in data set [7] stood at 1.98 min. This compound had a clearance in data set [11] of 25.8 mL/min/kg. For the same compound, the half-life in data set [14] is 4.95 h.
